Laboratory results from PMC10326257 (Acta Pharmaceutica Sinica. B, 2023).

Columns and labels:
c-MET [1] = target: T1, c-MET (Homo sapiens, UniProt P08581); format: cell-based; conditions: Western blot, EBC-1 and Hs746T cells
c-MET [2] = target: T1, c-MET; test: biochemical; format: binding
EBC-1 cells [3] = test: Cell proliferation inhibition assay; format: cell-based
HepG2 cells = test: Cell proliferation inhibition assay; format: cell-based; conditions: Homo sapiens, HepG2, 72 h, read-out: IC50 HepG2
Hs746T cells = test: Cell proliferation inhibition assay; format: cell-based; conditions: Homo sapiens, 72 h, read-out: IC50 Hs746T, c-MET-sensitive, 72 h
EBC-1 xenograft tumors = test: EBC-1 xenograft tumor growth model; format: in vivo, BALB/c nude mice; conditions: 10 mg/kg, i.p., qd, 10 days
Procedure, shortened: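 Six-week-old BALB/c nude mice (SPF) received 5 × 10^6 EBC-1 cells subcutaneously in the dorsal flank. At about 80 mm3 they were grouped and dosed at 10 mg/kg i.p. once daily for 10 days; vehicle was 10% DMSO/10% PEG300/5% Tween 80/75% H2O. Calipers and body weight were read every 2 days. V = L×W²/2, and TGI used median volumes. Tumors were weighed at the end, n = 6.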

[4] = Pharmacokinetic study in rats; parameters: species or system Male Sprague–Dawley (SD) rats; conditions: male, Sprague-Dawley, rat, in vivo, iv, 1 mg/kg, CL
A549 cells = test: Cell proliferation inhibition assay; format: cell-based; conditions: Homo sapiens, A549, 72 h, read-out: IC50 A549
EBC-1 cells [5] = test: Cell apoptosis by flow cytometry; format: cell-based; conditions: 48 h

T1 sequence (P08581 25-1390): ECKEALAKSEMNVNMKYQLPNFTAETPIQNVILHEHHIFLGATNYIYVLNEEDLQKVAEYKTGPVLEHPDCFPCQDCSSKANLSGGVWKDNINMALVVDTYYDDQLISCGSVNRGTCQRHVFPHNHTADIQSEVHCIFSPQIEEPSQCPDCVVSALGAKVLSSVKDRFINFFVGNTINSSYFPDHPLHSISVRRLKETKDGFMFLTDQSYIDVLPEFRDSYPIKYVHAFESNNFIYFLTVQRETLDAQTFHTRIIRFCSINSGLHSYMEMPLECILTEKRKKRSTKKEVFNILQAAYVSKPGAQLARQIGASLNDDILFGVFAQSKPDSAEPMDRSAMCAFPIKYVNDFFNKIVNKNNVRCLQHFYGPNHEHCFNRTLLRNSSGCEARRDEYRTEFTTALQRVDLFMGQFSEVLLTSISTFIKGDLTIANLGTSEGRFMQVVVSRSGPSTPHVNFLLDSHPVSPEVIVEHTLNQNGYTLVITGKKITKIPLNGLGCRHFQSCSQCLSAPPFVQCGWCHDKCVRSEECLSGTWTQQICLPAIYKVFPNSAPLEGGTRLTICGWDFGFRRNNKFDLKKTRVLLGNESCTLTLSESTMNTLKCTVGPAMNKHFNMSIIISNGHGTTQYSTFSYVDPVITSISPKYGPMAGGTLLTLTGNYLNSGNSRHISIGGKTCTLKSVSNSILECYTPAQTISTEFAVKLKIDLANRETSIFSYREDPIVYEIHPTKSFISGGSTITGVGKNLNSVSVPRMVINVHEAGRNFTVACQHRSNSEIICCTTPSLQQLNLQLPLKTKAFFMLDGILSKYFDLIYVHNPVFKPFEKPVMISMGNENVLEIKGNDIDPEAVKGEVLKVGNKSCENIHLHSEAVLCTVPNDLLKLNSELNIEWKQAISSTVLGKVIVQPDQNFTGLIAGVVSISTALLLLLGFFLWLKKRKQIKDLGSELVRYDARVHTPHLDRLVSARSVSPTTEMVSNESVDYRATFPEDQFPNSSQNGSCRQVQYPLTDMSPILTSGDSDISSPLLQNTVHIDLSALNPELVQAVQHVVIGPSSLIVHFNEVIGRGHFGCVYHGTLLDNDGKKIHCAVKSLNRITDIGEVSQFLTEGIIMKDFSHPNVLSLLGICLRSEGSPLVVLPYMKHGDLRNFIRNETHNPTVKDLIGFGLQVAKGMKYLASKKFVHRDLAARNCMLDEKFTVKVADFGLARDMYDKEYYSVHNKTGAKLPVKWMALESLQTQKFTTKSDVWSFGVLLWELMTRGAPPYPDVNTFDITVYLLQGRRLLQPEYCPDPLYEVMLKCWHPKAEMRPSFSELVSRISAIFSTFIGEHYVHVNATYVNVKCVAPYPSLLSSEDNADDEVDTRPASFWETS

With `O=C1CCC(N2C(=O)c3ccccc3C2=O)C(=O)N1` (centres unmarked) [Thalidomide] the c-MET degradation effect (c-MET [1]) was “none”.

`N#Cc1cccc(-c2ccc(=O)n(Cc3cccc(-c4ncc(OCC5CCNCC5)cn4)c3)n2)c1` [compound 6] gave a Kd (c-MET [2]) of 9.97 nM.

For `CN1C(=O)CCC(N2C(=O)c3ccc(N4CCN(C(=O)CN5CCC(COc6cnc(-c7cccc(Cn8nc(-c9cccc(C#N)c9)ccc8=O)c7)nc6)CC5)CC4)cc3C2=O)C1=O` (centres unmarked) [D16], the c-MET degradation effect (c-MET [1]) was “no degradation effect”, the “inhibition of cell proliferation, fold weaker than D15” value (EBC-1 cells [3]; EBC-1 and Hs746T cells) was “approximately 10 fold” and the Kd (c-MET [2]) was 345 nM. For the same compound, the “binding affinity, fold weaker than D15” value (c-MET [2]; ratio of Kd to D15) was 2 fold.

With `CN1CCC(COc2cnc(-c3cccc(Cn4nc(-c5cccc(C#N)c5)ccc4=O)c3)nc2)CC1` [Tepotinib] the IC50 (HepG2 cells) was 476 ± 45 nM, the IC50 (Hs746T cells) was 2.63 ± 0.72 nM and the “tumor growth inhibition (TGI%)” value (EBC-1 xenograft tumors) was 71.9%. For the same compound, the clearance [4] was 70 mL/min/kg, the IC50 (A549 cells) was 277 ± 59 nM and the IC50 (EBC-1 cells [3]; Homo sapiens, EBC-1, 72 h, read-out: IC50 EBC-1) was 1.32 ± 0.39 nM. For the same compound, the apoptosis rate (EBC-1 cells [5]; EBC-1, 10 nmol/L) was 39.3% and the apoptosis rate (EBC-1 cells [5]; EBC-1, 100 nmol/L) was 59.4%.
